Assay [1] addresses T1, Adenosine receptor A1 (Rattus norvegicus, UniProt P25099).
T1 sequence (P25099 whole entry): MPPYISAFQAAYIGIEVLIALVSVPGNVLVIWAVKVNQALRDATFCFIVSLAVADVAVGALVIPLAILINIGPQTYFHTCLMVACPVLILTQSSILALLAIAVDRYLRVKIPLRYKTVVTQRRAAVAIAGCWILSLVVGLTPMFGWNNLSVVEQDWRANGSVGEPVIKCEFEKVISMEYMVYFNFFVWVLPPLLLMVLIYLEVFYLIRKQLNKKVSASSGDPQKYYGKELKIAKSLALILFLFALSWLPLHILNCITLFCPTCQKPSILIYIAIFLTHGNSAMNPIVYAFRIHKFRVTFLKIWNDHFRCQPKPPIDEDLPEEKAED
Nature of the assay: Displacement of [3H]CCPA from adenosine receptor A1 in rat brain cortex membranes incubated for 90 mins by radioligand competition assay. Format: cell membranes, Cell membrane.

For the next assay, the target named is Adenosine receptor A2a (Rattus norvegicus, UniProt P30543). Nature of the assay: Displacement of [3H]MSX2 from adenosine receptor A2A in rat brain striatum membranes incubated for 30 mins by radioligand competition assay. The assay is classed as cell membranes, Cell membrane.
Sequence of Adenosine receptor A2a (P30543 whole entry): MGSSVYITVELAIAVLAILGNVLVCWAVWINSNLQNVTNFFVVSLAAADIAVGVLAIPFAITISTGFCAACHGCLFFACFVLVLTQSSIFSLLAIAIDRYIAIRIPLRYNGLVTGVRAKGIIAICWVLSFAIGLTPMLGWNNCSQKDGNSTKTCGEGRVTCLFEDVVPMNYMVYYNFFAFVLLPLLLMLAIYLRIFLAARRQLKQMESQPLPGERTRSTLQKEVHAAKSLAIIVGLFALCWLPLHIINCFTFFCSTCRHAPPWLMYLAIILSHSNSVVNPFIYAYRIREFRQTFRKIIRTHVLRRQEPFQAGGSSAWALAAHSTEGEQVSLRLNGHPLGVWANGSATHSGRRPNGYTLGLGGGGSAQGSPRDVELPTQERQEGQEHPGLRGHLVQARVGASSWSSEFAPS
Assay [2] concerns the target T2, Adenosine receptor A2b (Homo sapiens, UniProt P29275).
T2 sequence (P29275 whole entry): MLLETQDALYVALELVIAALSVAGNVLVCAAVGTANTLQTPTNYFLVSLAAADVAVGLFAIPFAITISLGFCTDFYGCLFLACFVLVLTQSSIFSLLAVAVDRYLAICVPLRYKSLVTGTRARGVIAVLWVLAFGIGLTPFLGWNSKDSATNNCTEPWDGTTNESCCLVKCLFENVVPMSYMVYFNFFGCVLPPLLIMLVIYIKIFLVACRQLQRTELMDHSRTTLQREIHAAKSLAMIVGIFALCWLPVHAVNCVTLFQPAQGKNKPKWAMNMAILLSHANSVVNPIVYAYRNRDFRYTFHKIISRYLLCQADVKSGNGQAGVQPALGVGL
Nature of the assay: Displacement of [3H]PSB-603 from human adenosine receptor A2B expressed in CHO cell membranes incubated for 75 mins by radioligand competition assay. Also on record: species or system Cell membrane.

The target in assay [3] is T3, Adenosine receptor A2b (Rattus norvegicus, UniProt P29276).
T3 sequence (P29276 whole entry): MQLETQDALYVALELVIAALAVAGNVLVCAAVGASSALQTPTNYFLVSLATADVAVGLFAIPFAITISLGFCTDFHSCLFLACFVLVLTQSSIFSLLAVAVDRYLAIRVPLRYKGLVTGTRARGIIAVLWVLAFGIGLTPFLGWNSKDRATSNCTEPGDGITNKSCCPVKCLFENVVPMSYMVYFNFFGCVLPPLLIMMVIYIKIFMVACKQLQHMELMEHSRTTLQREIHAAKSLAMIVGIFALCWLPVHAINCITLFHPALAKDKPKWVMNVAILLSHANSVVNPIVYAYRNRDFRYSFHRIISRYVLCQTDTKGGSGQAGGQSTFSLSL
Description: Displacement of [3H]PSB-603 from rat adenosine receptor A2B expressed in CHO cell membranes incubated for 75 mins by radioligand competition assay. Also on record: species or system Cell membrane. In a few lines: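 CHO membranes expressing human or rat A2B, [3H]PSB-603 0.3 nM. Nonspecific binding defined by 10 µM DPCPX. Preincubated 20 min with adenosine deaminase, then 75 min at rt in Tris-HCl pH 7.4 with 2.5% DMSO. Filters washed with ice-cold 50 mM Tris-HCl containing 0.1% BSA; scintillation counting.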

Assay [4] concerns the target T4, Adenosine receptor A3 (Homo sapiens, UniProt P0DMS8).
T4 sequence (P0DMS8 whole entry): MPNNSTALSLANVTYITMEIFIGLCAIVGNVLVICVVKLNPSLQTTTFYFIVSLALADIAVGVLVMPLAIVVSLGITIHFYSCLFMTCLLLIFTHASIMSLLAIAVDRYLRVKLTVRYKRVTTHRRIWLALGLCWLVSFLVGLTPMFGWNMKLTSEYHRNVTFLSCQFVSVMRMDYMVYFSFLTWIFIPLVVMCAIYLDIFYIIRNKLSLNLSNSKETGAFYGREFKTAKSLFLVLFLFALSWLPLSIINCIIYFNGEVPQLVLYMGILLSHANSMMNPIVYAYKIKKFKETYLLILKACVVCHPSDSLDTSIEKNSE
Nature of the assay: Displacement of [3H]PSB-11 from human adenosine receptor A3 expressed in CHO cell membranes incubated for 60 mins by radioligand competition assay. Also on record: species or system Cell membrane.

The target in assay [5] is T5, Adenosine receptor A3 (Rattus norvegicus, UniProt P28647).
T5 sequence (P28647 whole entry): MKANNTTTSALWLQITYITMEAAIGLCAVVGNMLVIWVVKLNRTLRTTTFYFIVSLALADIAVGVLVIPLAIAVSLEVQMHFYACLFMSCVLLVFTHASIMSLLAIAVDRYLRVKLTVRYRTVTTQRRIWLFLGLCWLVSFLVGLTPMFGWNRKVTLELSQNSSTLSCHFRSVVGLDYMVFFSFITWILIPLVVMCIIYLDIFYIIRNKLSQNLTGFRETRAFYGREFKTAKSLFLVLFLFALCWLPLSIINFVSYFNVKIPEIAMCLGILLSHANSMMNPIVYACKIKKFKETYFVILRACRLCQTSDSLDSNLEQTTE
Description: Displacement of [3H]NECA from rat adenosine receptor A3 expressed in CHO cell membranes incubated for 60 mins by radioligand competition assay. Also on record: species or system Cell membrane.

The target in assay [6] is T6, Adenosine receptor A3 (Homo sapiens) (UniProt P0DMS8).
T6 sequence (whole entry): T4 sequence (P0DMS8 whole entry)
Description: Displacement of [3H]PSB-11 from human adenosine receptor A3 expressed in CHO cell membranes at 0.1 uM incubated for 60 mins by radioligand competition assay. Conditions: Cell membrane, filed as antagonist, dose 0.1 µM. An outline of the steps: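 CHO membranes expressing human A3, [3H]PSB-11 0.5 nM. Nonspecific binding defined by 100 µM R-PIA. Adenosine deaminase preincubation 20 min, then 60 min at rt in 50 mM Tris-HCl pH 7.4 with 2.5% DMSO. Filtered on GF/B, scintillation counted.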

The target in assay [7] is T1, Adenosine receptor A1. Nature of the assay: Displacement of [3H]DPCPX from rat brain cortical membrane A1AR in absence of GTP by scintillation counting analysis. The assay is classed as cell membranes, Cortex, Cell membrane.
Assay [8] has as its target T1, Adenosine receptor A1. Description: Displacement of [3H]CCPA from rat adenosine receptor A1 by radioligand competition assay. An outline of the steps: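 A1 competition binding with [3H]CCPA, 0.5 nM. Membranes: CHO cells expressing human A1, or rat brain cortex. Membranes preincubated 20 min with adenosine deaminase (2 U/mL per mg protein). Incubation 90 min at rt in 50 mM Tris-HCl pH 7.4 with 2.5% final DMSO. Nonspecific binding defined by 10 µM 2-chloroadenosine. GF/B filtration, scintillation counting.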

Assay [9] concerns the target T7, Adenosine receptor A3 (Rattus norvegicus) (UniProt P28647).
T7 sequence (whole entry): T5 sequence (P28647 whole entry)
Nature of the assay: Displacement of [3H]NECA from rat adenosine receptor A3 expressed in CHO cell membranes at 0.1 uM incubated for 60 mins by radioligand competition assay relative to control. Conditions: Cell membrane. In a few lines: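 CHO membranes expressing rat A3, [3H]NECA 10 nM. Nonspecific binding defined by 100 µM R-PIA. Preincubated 20 min with adenosine deaminase, then 60 min at rt in 50 mM Tris-HCl pH 7.4 with 2.5% DMSO. GF/B filtration, scintillation counting.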

With `COc1ccc(C(=O)Nc2nc(-c3ccccc3)c(C(=O)c3ccc(C)cc3)s2)cc1`, the inhibitory constant (Ki) at Adenosine receptor A1 [1] is 0.529 nM; at Adenosine receptor A2a, more than 1000 nM; on Adenosine receptor A2b [2], more than 100 nM; at Adenosine receptor A2b [3] it was more than 100 nM; at Adenosine receptor A3 [4] it was more than 1000 nM; at Adenosine receptor A3 [5], more than 10000 nM. The Ki at Adenosine receptor A1 [8] amounted to 0.529 nM. The inhibition in [6] was 45%; in assay [9] it was 13%. The half-inhibitory concentration (IC50) on Adenosine receptor A1 [7] turned out to be 0.0756 nM.

For the origin of these results see ChEMBL document CHEMBL4680130, “Substituted 4-phenylthiazoles: Development of potent and selective A, A and dual A/A adenosine receptor antagonists” (Eur J Med Chem, 2020).
